High-throughput results from PubChem BioAssay.
Compounds with a hit are over-represented: about 4.1% of the library has one in this group of screens.
KCC2 mod – KCC2 cotransporter modulators, thallium flux, primary screen, cell-based, HEK293 KCC2, FluoZin-2 fluorescence, MLSMR; KCC2 cells, thallium flux FluoZin-2 fluorescence; Solute carrier family 12 member 5 (Homo sapiens), Q9H2X9; B-score of Tl+ flux slope (higher = more flux/activation; lower = inhibition) at 10 µM; actives 2.2% (n = 190,000);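 active = thallium flux slope and its plate-corrected score both differing from the plate sample mean at a set confidence after two filtering rounds, in either direction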;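 also: slope of fluorescence scaled to starting intensity during 10 to 20 s after thallium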
hERG protect – hERG rescue from dofetilide block, primary screen, cell-based, CHO-hERG, FluxOR thallium flux, dofetilide IC70; actives 0.51% (n = 310,000); dofetilide IC70 present; AID 1511, 2009; activation (rescue from dofetilide block), less the hit threshold, % at 10 µM;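 active = activation above the mean of controls blocked by dofetilide plus 5 SD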;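 also: thallium influx through hERG after potassium depolarization seen as dye fluorescence rise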
KCNQ1 block – inhibitors of human KCNQ1 channel, primary screen, cell-based, thallium flux, high-throughput; CHO-K1 KCNQ1, FluxOR thallium flux fluorescence; hits give high values; B-score at 10 µM; actives 1.3% (n = 310,000); AID 2642, 2010;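 active = compounds whose thallium flux B-score, printed positive for inhibition, exceeds three library SD while starting fluorescence stays within three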;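 also: channel opened by potassium depolarization with thallium stimulus after 20 min compound exposure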
KCNQ1 pot – potentiators or activators of KCNQ1 channel, primary screen, cell-based, thallium flux, high-throughput; Potassium voltage-gated channel subfamily KQT member 1 (Homo sapiens), P51787; CHO-K1 KCNQ1, thallium flux FluxOR fluorescence; hits give high values; B-score at 10 µM; actives 0.35% (n = 310,000); AID 2648, 2010;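 active = fluorescence ratio B-score, a plate-corrected score, at least three library SD, with initial intensity B-score within 5 SD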
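Material: CHO-K1 cells stably expressing KCNQ1. Medium: assay buffer for compound exposure, DMSO matched across wells. Reagent: K+/Tl+ depolarizing stimulus. Compound dosing: single-concentration screen. Times: 37 °C overnight plating, 90-min dark dye load, 20-min compound pretreatment. Technique: FluxOR Tl+ flux fluorescence.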
KCNK9 block – KCNK9 potassium channel inhibitors, primary screen, HEK293 cells, thallium flux | Potassium channel subfamily K member 9 (Homo sapiens), Q9NPC2 | FluxOR thallium flux fluorescence; hits give low values | B-score at 10 µM | actives 1.2% (n = 310,000);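 active = ratio B-score over 3 SD below the library mean, with starting fluorescence within 5 SD of its mean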;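 also: negative B-score means less thallium flux so channel inhibition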
KCNK3 block – human KCNK3 channel inhibitors, primary screen, CHO cells, FluxOR thallium flux, B-score; Potassium channel subfamily K member 3 (Homo sapiens), O14649; FluxOR fluorescence; hits give low values; B-score at 10 µM; actives 0.84% (n = 340,000);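 active = B-score under library mean minus 4 SD, starting fluorescence ratio at most library mean plus 5 SD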;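 also: more negative B-score means stronger inhibition of thallium flux through KCNK3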
Target sequence (O14649 whole entry, looked up): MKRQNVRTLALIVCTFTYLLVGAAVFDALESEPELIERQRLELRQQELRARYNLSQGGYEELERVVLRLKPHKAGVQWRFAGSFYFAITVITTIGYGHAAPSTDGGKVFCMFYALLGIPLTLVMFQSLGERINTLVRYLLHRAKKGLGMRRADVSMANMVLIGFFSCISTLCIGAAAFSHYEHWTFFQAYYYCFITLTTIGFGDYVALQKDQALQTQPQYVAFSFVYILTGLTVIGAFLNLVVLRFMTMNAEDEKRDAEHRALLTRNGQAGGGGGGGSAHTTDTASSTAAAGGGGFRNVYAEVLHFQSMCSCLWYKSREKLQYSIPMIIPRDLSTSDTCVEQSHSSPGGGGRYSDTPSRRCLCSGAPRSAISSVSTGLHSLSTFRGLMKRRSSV
KCNQ1 block val – KCNQ1 potassium channel inhibitors, confirmation, cell-based, Tl flux, duplicate. KCNQ1 cell line, FluxOR thallium flux fluorescence. actives 93% (n = 1,600). shares compounds with KCNQ1 block. AID 588353, 2011. inhibition, % at 10 µM;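 active = primary screen active, with duplicate mean exceeding buffer control mean plus 3 SD of buffer wells, cut at about 28% in these data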;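 also: 0% = buffer control ratio and 100% = XE991 inhibitor control ratio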
CHO Tl flux – thallium flux effects in parental CHO cells, counter-screen for KCNQ1 inhibitor project, cell-based, Tl flux. parental CHO-K1, FluxOR thallium flux fluorescence ratio; hits give low values; zero means no signal rise above baseline. actives 21% (n = 1,600). shares compounds with KCNQ1 block. fluorescence ratio (Tl flux) at 10 µM. AID 588366, 2011;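 active = mean of duplicate thallium-flux fluorescence ratios in parental host cells more than 5 SD below the buffer control mean, cut at about 0.38 in these data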;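 also: ratio is peak minus minimum fluorescence divided by baseline fluorescence; actives read low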
KCNQ1 ephys val – KCNQ1 channel inhibitors, confirmation, orthogonal assay, cell-based, automated electrophysiology. KCNQ1-CHO cells, automated patch clamp current. calls only at 10 µM. shares compounds with KCNQ1 block. actives 20% (n = 490). AID 624120, 2012;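 active = KCNQ1 current drop exceeding 3 SD of negative control wells, seen in both duplicate runs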;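 also: steady state current during a 2 s step from -80 to +40 mV; negative values mean current inhibition and positive values mean potentiation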
KCNQ2 spec – KCNQ2 channel inhibition, selectivity assay for KCNQ1 inhibitor project, cell-based; shares compounds with KCNQ1 block; KCNQ2 cells, FluxOR thallium flux fluorescence; inhibition, % at 10 µM; actives 71% (n = 1,600);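 active = mean percent inhibition of the KCNQ2 thallium signal more than 5 SD above the buffer-only control wells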;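 also: KCNQ2 expressed in CHO cells; 0% = buffer control wells and 100% = XE-991 inhibitor control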
KCNQ1 KCNE1 spec – KCNQ1/KCNE1 channel inhibition, selectivity assay for KCNQ1 inhibitor project, CHO-K1 cells, thallium flux, FluxOR | shares compounds with KCNQ1 block | FluxOR thallium flux fluorescence | inhibition, % at 10 µM | actives 77% (n = 1,600) | AID 652147, 2013;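 active = mean percent inhibition of duplicate wells above the buffer-only control mean plus 3 SD of those controls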;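 also: 0% = buffer only wells and 100% = XE-991 inhibitor control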
An asterisk follows results filed as active; i = inactive; . = no result shown; + = active, no number.

SMILES	KCC2 mod	hERG protect	KCNQ1 block	KCNQ1 pot	KCNK9 block	KCNK3 block	KCNQ1 block val	CHO Tl flux	KCNQ2 spec	KCNQ1 KCNE1 spec	others
Cc1ccc(C)c(S(=O)(=O)NCCCc2ccccc2)c1	.	-8.2	7*	i	i	i	98.0*	0.486	i	i	KCNQ1 ephys val=i
COc1ccc(Cl)cc1NC(=S)NCCc1ccc(F)cc1	.	-12.2	6*	i	i	i	64.0*	0.491	114.0%*	50.5%*
Cc1ccc(NC(=S)NC2CCCCC2)cc1S(=O)(=O)N(C)C	0.00766	-19.1	7*	i	i	i	131.5*	0.52	106.7%*	i	KCNQ1 ephys val=i
Cc1ccccc1S(=O)(=O)Nc1nc2ccccc2nc1N1CCc2ccccc2C1	1.59	-17.7	7*	i	i	i	84.5*	0.389	92.3%*	121.5%*
CC(C)c1ccc(-c2cc(C(=O)N3CCOCC3)c3cc(Br)ccc3n2)cc1	.	-11.8	6*	i	i	i	40.0*	0.433	130.7%*	i
CC(Oc1coc(CN2CCN(C(=O)c3ccco3)CC2)cc1=O)c1ccccc1 (stereo not given)	.	-15.5	i	i	i	i	.	.	.	.
COc1ccc2oc(=O)cc(CN(C)Cc3ccccc3)c2c1	.	-9.2	i	i	i	i	.	.	.	.
COc1ccc(-c2nc(CS(=O)CC(=O)NCc3ccc4c(c3)OCO4)c(C)o2)cc1OC (stereo not given)	.	-15.9	i	i	i	i	.	.	.	.
Clc1ccc(C[n+]2cc(-c3ccccc3)n3c2CCCCC3)c(Cl)c1	-0.926	-21.5	i	i	i	i	.	.	.	.
O=C(Nc1ccccc1)C1C(c2ccccc2)C1(Cl)Cl (stereo not given)	.	-11.5	14*	i	i	i	102.0*	0.433	101.0%*	136.5%*	KCNQ1 ephys val=+
CCOC(=O)c1cnc(-n2nc(C)cc2C)nc1NC1CCCCC1	.	-32.3	11*	i	i	i	76.0*	0.396	108.0%*	107.0%*
Cc1cc(Oc2nc3c(C)cccn3c(=O)c2/C=C(\C#N)S(=O)(=O)c2ccc(Cl)cc2)ccc1Cl	0.796	-8.1	i	i	i	i	.	.	.	.
Cc1ccc(Cn2nnc3c(=O)[nH]c(C4CCN(C(=O)Cc5cccs5)CC4)nc32)cc1	.	-10.8	7*	i	i	i	0.0	0.494	i	i
CCOC(=O)C1=C(COC(=O)C(CC)c2ccccc2)NC(=O)NC1C (stereo not given)	.	.	.	.	.	i	.	.	.	.
CCC(=O)NC(=S)Nc1ccccc1C(=O)OC	0.72	-3.8	i	i	i	i	.	.	.	.
